A short description of data set [1]: folding enthalpy; higher = less favourable; fluorescence melt of hairpins on a sequencing array, two-state fit. The following applies: sodium 0.088 M. Put shortly:
(§1)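 With Cy3 and quencher oligos annealed, library hairpins on a sequenced MiSeq flow cell were imaged for Cy3 fluorescence in 50 mM Na-HEPES pH 8.0, 25 mM NaCl, in 2.5 °C steps up to 60 °C. Melting temperature and folding enthalpy were derived from bootstrapped two-state fits of signals normalised to pre-quench Cy3 and to control constructs. Four replicates were combined by inverse variance, with fitted temperatures raised by 9.35 °C to match UV melts.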

Data set [2] in a line: melting temperature; fluorescence melt of hairpins on a sequencing array, two-state fit, raised by 9.35 °C to match UV melts. The following applies: sodium 0.088 M. Put shortly:
as §1

Consider 32 sequences from the array DNA melting data of Ke et al. (doi:10.1101/2024.01.08.574731).

Regarding GCGGAGAAATCCGC (((((....))))), the folding enthalpy in data set [1] is -29.1 kcal/mol. The Tm in data set [2] was 61.8 °C.

Turning to GCGGAGCGAAAGCACTGC ((.(.((....)).).)), in data set [1], the folding enthalpy was -12.7 kcal/mol. The Tm in data set [2] came to 50 °C.

Consider GCGGAGCGAAAGCATCGC (((..((....))..))), for which the folding enthalpy in data set [1] is -15.7 kcal/mol. Further, the Tm in data set [2] is 55.7 °C.

As to GCGGAGGACCGC ((((....)))), in data set [1], the folding enthalpy was -19.5 kcal/mol. In addition, in data set [2], the Tm came out at 52.4 °C.

In the case of GCGGAGGCCGC ((((...)))), the folding enthalpy in data set [1] was -18 kcal/mol. Moreover, the Tm in data set [2] was found to be 58.9 °C.

In the case of GCGGATCACCGC ((((....)))), in data set [1], the folding enthalpy was -25.8 kcal/mol. Besides, in data set [2], the Tm came to 59 °C.

As for GCGGATCGAAAGATACGC (((.(((....))).))), in data set [1], the folding enthalpy was -40.3 kcal/mol. The Tm in data set [2] was found to be 68.7 °C.

With GCGGATCGAAAGATGCGC (((.(((....))).))), the folding enthalpy in data set [1] is -38.6 kcal/mol. In addition, the Tm in data set [2] amounted to 66.3 °C.

Take GCGGATGCGAAAGCACGC (((..(((....)))))): in data set [1], the folding enthalpy is -15.8 kcal/mol. The Tm in data set [2] turned out to be 56.6 °C.

As to GCGGATGGAAACATCCAC (.(((((....))))).), in data set [1], the folding enthalpy was -14.7 kcal/mol. Moreover, the Tm in data set [2] stood at 45.3 °C.

Consider GCGGATGGAAACATCTGC ((.((((....)))).)), for which the folding enthalpy in data set [1] is -47.5 kcal/mol. In data set [2], the Tm was determined as 54.4 °C.

In the case of GCGGCAGGAAACCGCCGC (((((.(....).))))), the folding enthalpy in data set [1] was -30.6 kcal/mol. Besides, the Tm in data set [2] came out at 69.3 °C.

In the case of GCGGCAGTCCGC ((((....)))), the folding enthalpy in data set [1] was -23.7 kcal/mol. Also, the Tm in data set [2] worked out at 59.7 °C.

For GCGGCCACCCGC ((((....)))), the folding enthalpy in data set [1] was -19.8 kcal/mol. Besides, the Tm in data set [2] was 59.5 °C.

For the sequence GCGGCCGAAAGGCACCGC ((((((....)))..))), in data set [1], the folding enthalpy was -16.8 kcal/mol. In addition, in data set [2], the Tm is 56 °C.

Turning to GCGGCCGAAAGGCGACGC ((((((....)))..))), the folding enthalpy in data set [1] was -17.2 kcal/mol. Also, the Tm in data set [2] turned out to be 65.9 °C.

For the sequence GCGGCCGAAAGGCGCCGC ((((((....)))..))), the folding enthalpy in data set [1] was -14.9 kcal/mol. Besides, the Tm in data set [2] turned out to be 62.8 °C.

GCGGCCGACCGC ((((....)))): the folding enthalpy in data set [1] was -26.7 kcal/mol. Further, in data set [2], the Tm amounted to 57.6 °C.

Turning to GCGGCCGGAAACAGCCGC (((((.(....).))))), the folding enthalpy in data set [1] is -22.9 kcal/mol. In addition, the Tm in data set [2] came out at 64.8 °C.

With GCGGCGAACCGC ((((....)))), the folding enthalpy in data set [1] is -18.9 kcal/mol. For the same sequence, in data set [2], the Tm came to 56.9 °C.

In the case of GCGGCGACCGC ((((...)))), the folding enthalpy in data set [1] was -16 kcal/mol. In data set [2], the Tm was 55.8 °C.

GCGGCGCGAAAGCCACGC (((..((....))..))): the folding enthalpy in data set [1] is -20.8 kcal/mol. Moreover, the Tm in data set [2] is 61.7 °C.

Consider GCGGCGCGAAAGCTTCGC (((..((....))..))), for which the folding enthalpy in data set [1] is -16.8 kcal/mol. Besides, the Tm in data set [2] is 54.1 °C.

Take GCGGCGCTCCGC ((((....)))): the folding enthalpy in data set [1] is -14.3 kcal/mol. In addition, the Tm in data set [2] was 63.4 °C.

In the case of GCGGCGGGAAACCACCGC ((((.((....)).)))), in data set [1], the folding enthalpy was -41.7 kcal/mol. The Tm in data set [2] came to 60.3 °C.

For the sequence GCGGCGTCCGC ((((...)))), the folding enthalpy in data set [1] is -14.7 kcal/mol. Also, the Tm in data set [2] was found to be 59.9 °C.

Take GCGGCTACCCGC ((((....)))): the folding enthalpy in data set [1] was -22.2 kcal/mol. For the same sequence, in data set [2], the Tm came out at 55.7 °C.

Consider GCGGCTACGAAAGTACGC (((..(((....)))))), for which, in data set [1], the folding enthalpy was -21.6 kcal/mol. Also, the Tm in data set [2] turned out to be 47.6 °C.

Regarding GCGGCTGCCCGC ((((....)))), the folding enthalpy in data set [1] is -19.4 kcal/mol. Besides, the Tm in data set [2] was 55 °C.

Consider GCGGCTGGAAACAGCCAC (.(((((....))))).), for which the folding enthalpy in data set [1] is -11.8 kcal/mol. The Tm in data set [2] was determined as 51.8 °C.

Turning to GCGGCTGGAAACAGTCGC (((.(((....))).))), in data set [1], the folding enthalpy was -47.4 kcal/mol. Besides, the Tm in data set [2] was determined as 67.3 °C.

For GCGGGAGCCCGC ((((....)))), in data set [1], the folding enthalpy is -20 kcal/mol. For the same sequence, the Tm in data set [2] was found to be 56 °C.
